Values joined by “and” are separate entries in the source; they are usually repeats but may differ in a detail not shown here. Equal entries are not always repeated. “Also recorded” adds a separate entry of the source.
What was measured:
rat PPARα = target: T1, rat PPARα (Rattus norvegicus, UniProt P37230); experiment: Rat PPARα reporter gene assay in COS-1 cells; assay type: cell-based; settings: for Agonistic activity REC20 PPARα: concentration showing 20% of the agonistic activity of 30 μM BZF, ±SD; for PPARα agonistic activity (in words): up to 30 μM
T1 sequence (P37230 1-468): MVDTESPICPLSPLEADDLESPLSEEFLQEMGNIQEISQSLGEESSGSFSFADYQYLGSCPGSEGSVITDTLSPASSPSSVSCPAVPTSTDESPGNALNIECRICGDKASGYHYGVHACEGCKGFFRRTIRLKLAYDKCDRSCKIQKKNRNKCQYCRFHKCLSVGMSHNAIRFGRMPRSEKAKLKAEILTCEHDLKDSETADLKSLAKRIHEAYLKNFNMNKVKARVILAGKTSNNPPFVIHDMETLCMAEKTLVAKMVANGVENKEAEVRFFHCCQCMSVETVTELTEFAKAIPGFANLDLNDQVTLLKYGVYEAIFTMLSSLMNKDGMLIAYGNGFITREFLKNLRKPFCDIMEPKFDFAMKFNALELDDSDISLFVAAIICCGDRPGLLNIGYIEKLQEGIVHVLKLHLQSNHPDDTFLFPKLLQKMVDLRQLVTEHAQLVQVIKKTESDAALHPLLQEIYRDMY

rat PXR [1] = target: T2, rat PXR (Rattus norvegicus, UniProt Q9R1A7); experiment: Rat PXR reporter gene assay in COS-1 cells; assay type: cell-based; settings: for Agonistic activity REC20 PXR: concentration showing 20% of the agonistic activity of 1 μM PCN, ±SD; for PXR agonistic activity (in words): up to 30 μM
T2 sequence (Q9R1A7 1-431): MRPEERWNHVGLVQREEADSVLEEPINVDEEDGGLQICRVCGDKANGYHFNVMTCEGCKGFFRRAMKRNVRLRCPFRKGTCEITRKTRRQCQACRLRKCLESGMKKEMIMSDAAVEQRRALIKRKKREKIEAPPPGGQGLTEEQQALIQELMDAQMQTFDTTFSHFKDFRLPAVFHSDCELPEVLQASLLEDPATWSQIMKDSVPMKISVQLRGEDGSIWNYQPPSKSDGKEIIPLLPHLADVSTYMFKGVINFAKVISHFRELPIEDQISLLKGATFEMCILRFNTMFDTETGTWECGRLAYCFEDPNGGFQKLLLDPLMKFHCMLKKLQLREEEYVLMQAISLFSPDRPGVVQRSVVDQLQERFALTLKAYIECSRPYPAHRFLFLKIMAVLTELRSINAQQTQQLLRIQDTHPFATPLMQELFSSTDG
In short: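 COS-1 cells (1×10^4/well) co-transfected with rat PXR expression, reporter and Renilla control plasmids via jetPEI. After 24 h, test compound or 0.1% DMSO added in serum-free D-MEM for 24 h. Dual-luciferase read-out, firefly normalized to Renilla, fold vs vehicle. REC20: concentration reaching 20% of 1 μM PCN activity. Mean ± SD, ≥3 experiments in duplicate; Dunnett's test.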

rat CAR [2] = target: T3, rat CAR (Rattus norvegicus, UniProt Q9QUS1); experiment: Rat CAR reporter gene assay in COS-1 cells; assay type: cell-based; settings: for Agonistic activity REC20 CAR: concentration showing 20% of the agonistic activity of 30 μM artemisinin; for Agonistic activity REC20 CAR / Inverse agonistic activity RIC20 CAR: ±SD; for Inverse agonistic activity RIC20 CAR: concentration showing 80% of the activity of the vehicle control; for CAR agonistic activity (in words) / CAR inverse agonistic activity (in words): up to 30 μM
T3 sequence (Q9QUS1 1-358): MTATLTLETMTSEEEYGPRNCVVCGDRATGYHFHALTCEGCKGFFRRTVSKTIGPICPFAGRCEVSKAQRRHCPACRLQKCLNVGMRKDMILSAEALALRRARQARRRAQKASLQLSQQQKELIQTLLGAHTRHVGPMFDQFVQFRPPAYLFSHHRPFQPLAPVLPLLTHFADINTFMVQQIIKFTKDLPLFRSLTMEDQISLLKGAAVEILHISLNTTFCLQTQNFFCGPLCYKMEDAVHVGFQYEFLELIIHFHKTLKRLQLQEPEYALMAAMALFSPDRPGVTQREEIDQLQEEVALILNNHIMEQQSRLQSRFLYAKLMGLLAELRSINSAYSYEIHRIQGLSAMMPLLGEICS

rat CAR [3] = target: T3, rat CAR; settings: ref Omiecinski et al., 2011a; cited from earlier work
rat PXR [4] = target: T2, rat PXR; assay type: cell-based; settings: microsomes of PB- and MC-treated rats, NADPH, vs boiled microsomes
In short: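 Test compound (1 μmol) incubated 30 min at 37 °C in 0.1 M K,Na-phosphate pH 7.4. Mix held an NADPH-generating system and liver microsomes (60 mg protein) from male SD rats given PB 80 mg/kg i.p. plus MC 25 mg/kg p.o. daily for 3 d. Boiled microsomes were the control. Ethyl acetate extract went into DMSO and onto transfected COS-1 cells for 24 h. Normalized firefly/Renilla fold vs vehicle; n=3, t-test.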

mouse CAR = settings: ref Baldwin and Roling (2009); cited from earlier work
human CAR = settings: ref Baldwin and Roling (2009); cited from earlier work

Compound | Agonistic activity REC20 PPARα (rat PPARα) | Agonistic activity REC20 PXR (rat PXR [1]) | PXR agonistic activity (in words) (rat PXR [1]) | Agonistic activity REC20 CAR (rat CAR [2]) | Inverse agonistic activity RIC20 CAR (rat CAR [2]) | CAR agonistic activity (in words) (rat CAR [2]) | CAR inverse agonistic activity (in words) (rat CAR [2]) | Change of PXR activity upon incubation with rat liver microsomes (rat PXR [4]) | also measured
OCc1cccc(Oc2ccccc2)c1 [PBAlc, 3-phenoxybenzyl alcohol] | - ^c (No effect (REC20 > 30 μM)) | - ^c (No effect (REC20 > 30 μM)) | weak PXR agonistic activity | - ^c (No effect (REC20 > 30 μM)) | - ^c (No effect (REC20 > 30 μM)) | did not show CAR agonistic or inverse agonistic activity | did not show CAR agonistic or inverse agonistic activity | – | –
CC(C)(Oc1ccc(CCNC(=O)c2ccc(Cl)cc2)cc1)C(=O)O [BZF, bezafibrate, reference compound] | 3.68 ± 0.0944 µM | – | – | – | – | – | – | – | PPARα luciferase activity, fold (rat PPARα; 30 μM): 2.4 fold
O=C(O)c1cccc(Oc2ccccc2)c1 [PBAcid, 3-phenoxybenzoic acid] | 26.8 µM and 26.8 ± 21.3 µM | - ^c (No effect (REC20 > 30 μM)) | inactive | - ^c (No effect (REC20 > 30 μM)) | - ^c (No effect (REC20 > 30 μM)) | did not show CAR agonistic or inverse agonistic activity | did not show CAR agonistic or inverse agonistic activity | – | PPARα agonistic activity (in words) (rat PPARα): dose-dependent agonistic activity; also recorded: more active PPARα agonists than the parent compounds
C[C@@H]1CC[C@H]2[C@@H](C)C(=O)O[C@@H]3O[C@@]4(C)CC[C@@H]1[C@]32OO4 [artemisinin, reference compound] | – | – | – | 2.53 ± 4.02 µM | – | – | – | – | CAR luciferase activity, fold (rat CAR [2]; 30 μM): 1.9 fold
Clc1ccc(-c2nc3sccn3c2C=NOCc2ccc(Cl)c(Cl)c2)cc1 [CITCO, 6-(4-chlorophenyl)imidazo[2,1-b][1,3]thiazole-5-carbaldehyde O-(3,4-dichlorobenzyl)oxime] | – | – | – | – | – | – | – | – | Rat CAR activity (rat CAR [3]): inactive toward rat CAR
CC(C)=C[C@@H]1[C@@H](C(=O)OCc2coc(Cc3ccccc3)c2)C1(C)C [bioresmethrin] | - ^c (No effect (REC20 > 30 μM)) | 1.92 ± 0.724 µM | relatively weak activities | - ^c (No effect (REC20 > 30 μM)) | - ^c (No effect (REC20 > 30 μM)) | – | showed CAR inverse agonistic activity | slightly decreased | –
CC1(C)C(C=C(Cl)Cl)C1C(=O)OC(C#N)c1cccc(Oc2ccccc2)c1 (stereo not drawn) [cypermethrin] | - ^c (No effect (REC20 > 30 μM)) | 0.468 ± 0.0267 µM | – | - ^c (No effect (REC20 > 30 μM)) | - ^c (No effect (REC20 > 30 μM)) | – | – | – | Mouse CAR agonistic activity (mouse CAR): agonists; PXR activity, fold compared with the control (rat PXR [1]; 1 μM or lower): about 2 fold; PXR activity, fold compared with the control (rat PXR [1]; concentration range 1–30 μM): about 3 fold; Human CAR agonistic activity (human CAR): agonists
CC1(C)[C@H](C(=O)O[C@H](C#N)c2cccc(Oc3ccccc3)c2)[C@@H]1C=C(Br)Br [deltamethrin] | - ^c (No effect (REC20 > 30 μM)) | 0.156 ± 0.0216 µM | – | – | – | – | – | decreased | –
Clc1cnc(Oc2ccc(Oc3ncc(Cl)cc3Cl)cc2)c(Cl)c1 [TCPOBOP, 1,4-bis[2-(3,5-dichloropyridyloxy)]benzene] | – | – | – | – | – | – | – | – | Rat CAR activity (rat CAR [3]): inactive toward rat CAR
O=Cc1cccc(Oc2ccccc2)c1 [PBAld, 3-phenoxybenzaldehyde] | - ^c (No effect (REC20 > 30 μM)) | - ^c (No effect (REC20 > 30 μM)) | inactive | - ^c (No effect (REC20 > 30 μM)) | - ^c (No effect (REC20 > 30 μM)) | did not show CAR agonistic or inverse agonistic activity | did not show CAR agonistic or inverse agonistic activity | – | PPARα agonistic activity (in words) (rat PPARα): weak activity; also recorded: more active PPARα agonists than the parent compounds
CC1(C)[C@H](C=C(Cl)Cl)[C@H]1C(=O)OCc1cccc(Oc2ccccc2)c1 [trans-permethrin] | - ^c (No effect (REC20 > 30 μM)) | 0.674 ± 0.0526 µM | – | 4.19 µM and 4.19 ± 3.26 µM | - ^c (No effect (REC20 > 30 μM)) | showed CAR agonistic activity at higher concentrations; also recorded: weak CAR agonistic activity | – | decreased | PXR activity, fold compared with the control (rat PXR [1]; 1 μM or lower): about 2 fold; PXR activity, fold compared with the control (rat PXR [1]; concentration range 1–30 μM): about 3 fold
CC1(C)[C@H](C(=O)OCc2cccc(Oc3ccccc3)c2)[C@@H]1C=C(Cl)Cl [cis-permethrin] | - ^c (No effect (REC20 > 30 μM)) | 0.329 ± 0.0472 µM | – | - ^c (No effect (REC20 > 30 μM)) | - ^c (No effect (REC20 > 30 μM)) | showed CAR agonistic activity at higher concentrations; also recorded: weak CAR agonistic activity | – | decreased | PXR activity, fold compared with the control (rat PXR [1]; concentration range 1–30 μM): about 3 fold
CC(=O)[C@H]1[C@H](C#N)C[C@H]2[C@@H]3CC=C4C[C@@H](O)CC[C@]4(C)[C@H]3CC[C@@]21C [PCN, 5-Pregnen-3β-ol-20-one-16α-carbonitrile, reference compound] | – | 0.0887 ± 0.0118 µM | – | – | – | – | – | – | PXR luciferase activity, fold compared to DMSO-treated cells (rat PXR [1]; 1 μM): 3.2 fold
CC(C)=CC1C(C(=O)OCc2cccc(Oc3ccccc3)c2)C1(C)C (stereo not drawn) [phenothrin] | - ^c (No effect (REC20 > 30 μM)) | 3.89 ± 1.03 µM | relatively weak activities | - ^c (No effect (REC20 > 30 μM)) | - ^c (No effect (REC20 > 30 μM)) | – | showed CAR inverse agonistic activity | to the control level; also recorded: significantly decreased | –
C=CCC1=C(C)C(OC(=O)C2C(C=C(C)C)C2(C)C)CC1=O (stereo not drawn) [allethrin] | - ^c (No effect (REC20 > 30 μM)) | 0.668 ± 0.129 µM | – | - ^c (No effect (REC20 > 30 μM)) | - ^c (No effect (REC20 > 30 μM)) | – | – | slightly decreased | PXR activity, fold compared with the control (rat PXR [1]; 1 μM or lower): about 2 fold; PXR activity, fold compared with the control (rat PXR [1]; concentration range 1–30 μM): about 3 fold

Source: publication PMC6745485 (Heliyon, 2019)
